# This excerpt belongs to a sample that is enriched for hits.
# Lmaj promast = Leishmania major promastigote growth inhibition, primary screen; Leishmania major promastigotes, resazurin fluorescence viability; inhibition, % at 10 µM; 200,000 tested, 9% active; AID 1063, 2008; in the data active means inhibition above about 50%;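 further: promastigotes grown with compound for 44 hours at 28 °C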
# Mdm2 ligase inh = MDM2-luciferase reporter signal enhancers, primary screen, MDM2 E3 ligase inhibitor project, cell-based, luminescence, 1536-well; AID 1230, 2008; E3 ubiquitin-protein ligase Mdm2 (Homo sapiens), Q00987; 210,000 tested, 0.11% active; signal enhancement, % at 5 µM; cell-based MDM2 ubiquitination luciferase reporter, 2 h; 0 = plate control, 100 = twice control, blank-subtracted;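 active means signal enhancement of 30% or more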;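 further: luminescence tracks abundance of the self-degrading MDM2-luciferase fusion protein; higher signal means inhibition of MDM2 E3 ligase activity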
#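 system = mammalian cells stably expressing self-ubiquitinating, self-degrading MDM2 E3–luciferase fusion | quantity = 2000 cells per well seeded | incubation = 4 h cell settling then 2 h compound exposure, 37 °C | signal = SteadyLite luminescence, 15 min reagent step | benchmarks = plate control and blank wells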
# S1P4 agonist = S1P4 receptor agonists, primary screen, cell-based; 220,000 tested, 0.35% active; activation, % at 4.98 µM; Sphingosine 1-phosphate receptor 4 (Homo sapiens), O95977; AID 1509, 2009; S1P4-expressing cell line, agonist reporter assay; in the data active means activation above about 11%;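 further: 0% = DMSO vehicle and 100% = reference agonist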
# Target sequence (O95977 whole entry, looked up): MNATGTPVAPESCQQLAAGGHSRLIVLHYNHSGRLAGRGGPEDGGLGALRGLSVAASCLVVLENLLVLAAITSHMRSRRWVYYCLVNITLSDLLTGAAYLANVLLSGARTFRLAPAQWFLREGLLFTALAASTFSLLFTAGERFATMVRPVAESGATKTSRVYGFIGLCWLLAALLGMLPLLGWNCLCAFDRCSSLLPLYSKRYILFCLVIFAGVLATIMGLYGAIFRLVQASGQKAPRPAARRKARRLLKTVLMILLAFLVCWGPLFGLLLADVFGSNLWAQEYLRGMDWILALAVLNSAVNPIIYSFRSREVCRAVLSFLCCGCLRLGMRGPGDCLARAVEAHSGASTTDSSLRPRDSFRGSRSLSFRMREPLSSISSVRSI
# S1P4 antagonist = S1P4 receptor antagonists, primary screen, cell-based; S1P4-expressing cells, antagonist mode, reporter read-out; Sphingosine 1-phosphate receptor 4 (Homo sapiens), O95977; 220,000 tested, 0.26% active; AID 1510, 2009; inhibition, % at 4.98 µM; in the data active means inhibition above about 29%;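 further: 0% = wells stimulated with agonist and 100% = vehicle wells without agonist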
# S1P3 antagonist = S1P3 receptor antagonists, primary screen, cell-based; CHO S1P3 NFAT-BLA reporter, FRET fluorescence, antagonist mode; inhibition, % at 4.98 µM; 170,000 tested, 0.27% active; AID 485, 2006;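 active means inhibition above the plate cutoff, the mean inhibition of test wells on that plate plus 3 SD, cut at about 28% in these data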;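 further: cells challenged with S1P at its EC80 of 0.8 µM; blue over green emission ratio from cleaved BLA substrate after 4 h stimulation; 0% = S1P-stimulated wells and 100% = unstimulated DMSO-only wells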
# The depositor's hits bear a star; . = no result shown.
SMILES,Lmaj promast,Mdm2 ligase inh,S1P4 agonist,S1P4 antagonist,S1P3 antagonist
Cc1ccc(NC(=S)N2CCN(Cc3ccc4c(c3)OCO4)CC2)c(C)c1,89*,.,3,-19,.
O=C(Nc1nc2ccc(SC(F)F)cc2s1)c1ccc(NS(=O)(=O)c2ccc(F)c(F)c2)cc1,69*,1,0,-6,-8
CCC(C(=O)OCC(=O)Nc1cc(Cl)cc(Cl)c1)c1ccccc1 (configuration not stated),-7,-7,1,-14,-28
Cc1ccc(S(=O)(=O)CCC(=O)c2ccc(O)cc2O)cc1,100*,-12,-2,-13,-22
COc1ccc(NCC(=O)N/N=C/c2cc([N+](=O)[O-])ccc2N2CCCC2)cc1,18,-19,-1,4,-2
COc1ccc(N=C2SC(CC(=O)Nc3cccc(Cl)c3)C(=O)N2Cc2ccco2)cc1 (configuration not stated),98*,-5,-1,-11,0
Cc1nc2ccccc2n1/N=C/c1ccc([N+](=O)[O-])s1,100*,-16,1,0,-18
C=C(C)C1CC=C(C)/C(=N/NC(=O)c2ccc(NC(=O)c3cccc(C)c3)cc2)C1 (configuration not stated),100*,-12,0,-3,.
CCN1CCN(c2nc(Nc3ccc(NC(C)=O)cc3)nc(Nc3ccc(NC(C)=O)cc3)n2)CC1,.,.,0,-12,2
COc1ccc(Sc2nnc(Cc3ccccc3)c3ccccc23)cc1,85*,-23,4,-9,.
CCN(CC)c1ccc(/C=N/NC(=O)OC)c(O)c1,-5,-2,0,14,.
CCOC(=O)/C(=N\Nc1ccccc1[N+](=O)[O-])c1csc(N)n1,52*,-9,0,5,2
O=C1Nc2ccc(Br)cc2C1=Nc1ccc(-c2nnc3n2CCCCC3)cc1,74*,-14,-3,5,.
Clc1ncnc2scc(-c3ccc(Br)cc3)c12,94*,-7,3,-27,11
COc1ccc(/C=N/Nc2nc(-c3cccc(S(=O)(=O)N4CCCC4)c3)cs2)c(OC)c1,69*,-16,0,7,-12
COc1ccc(N2CCN(C(=O)C3CCN(S(=O)(=O)c4ccc(F)cc4)CC3)CC2)cc1,-4,4,-1,-15,-19
O=C(CN1CCCC1)Nc1ccc(-c2nc3cc(NC(=O)CN4CCCC4)ccc3o2)cc1,101*,-21,-1,7,12
O=C(COC(=O)CCc1nc2ccccc2c(=O)[nH]1)NC(=O)NC1CCCC1,53*,-7,0,-6,13
CCCn1c(N2CCN(CC(=O)Nc3ccc4c(c3)OCCO4)CC2)nc2ccccc21,79*,-14,-1,-21,-26
Cc1cccc(S(=O)(=O)Nc2nc3ccccc3nc2NCc2ccc3c(c2)OCO3)c1,-4,-7,1,-9,-18
Cc1ccc(CN2CCN(Cc3nc4ccccc4nc3C)CC2CCO)cc1 (configuration not stated),.,-15,-1,-2,16
Cc1cccc(NC(=S)N2CCN(Cc3ccc4c(c3)OCO4)CC2)c1C,90*,-9,1,0,.
O=C(NCCN1CCOCC1)c1cc2cc([N+](=O)[O-])ccc2s1,66*,-17,1,-12,19
Cc1ccccc1-c1nn(-c2ccc(F)cc2F)cc1CNCCCN(C)C,100*,-13,0,-7,8
COc1ccc2c(c1)O[C@@H](c1ccc3c(c1)OCO3)[C@H](OC(=O)Nc1cc(OC)c(OC)c(OC)c1)C2=O,47,.,1,0,-4
SMILES,Lmaj promast,Mdm2 ligase inh,S1P4 agonist,S1P4 antagonist,S1P3 antagonist
COc1ccc(/C=N/NC(=O)c2nc(-c3ccccc3)n(-c3ccccc3)n2)c(O)c1,99*,10,1,0,2
CCCOc1ccc(N2C(=O)CC(N(Cc3ccc(OC)cc3)C(=S)Nc3ccccc3)C2=O)cc1 (configuration not stated),69*,13,0,-16,0
CC(NS(=O)(=O)/C=C/c1ccccc1)c1ccccc1 (configuration not stated),1,3,0,-4,-9
CC1CCCCN1CCNC(=O)c1ccc2c(=O)n(CCc3ccccc3)c(=O)[nH]c2c1 (configuration not stated),63*,-10,-3,12,.
Cc1ccc(-n2nc(C)cc2Nc2ncc(Cl)cc2Cl)cc1,3,-7,3,-20,-9
Cc1cc(C)cc(N(C(=O)c2nsc(Cl)c2Cl)C(C(=O)NC2CCCC2)c2ccc(O)cc2)c1 (configuration not stated),71*,-13,1,-3,17
O=C1C(Cl)=C(N2CCC(C(=O)O)CC2)C(=O)c2ccccc21,.,0,-2,16,-11
COc1ccc2c(=O)cc(-c3ccccc3F)oc2c1,.,-12,0,14,2
CCN1CCCc2cc(CN(CCN3CCOCC3)C(=S)Nc3ccccc3OC)ccc21,20,-7,-3,-5,-5
Cc1cccc(C)c1N(CC(=O)N1CCN(c2ccccc2F)CC1)S(C)(=O)=O,8,-5,0,4,-9
CCOc1cc(CNc2ccccc2)cc(Br)c1OCc1ccc(F)cc1,49,-5,0,5,.
CN(C)CCN(C(=O)c1ccc(S(=O)(=O)N(C)c2ccccc2)cc1)c1nc2cc3c(cc2s1)OCCO3,.,.,-1,-5,-6
CCOCCCNCc1ccc(OCc2ccccc2Cl)cc1,100*,-12,0,0,-6
COc1ccc(C(=O)CSc2nnc3n2CCCN3C(=O)Nc2ccccc2)cc1,.,-2,1,-1,3
COc1ccc2c(c1)c1ncnc(N3CCN(Cc4ccc5c(c4)OCO5)CC3)c1n2C,24,-3,1,-12,-16
COc1cccc(OCC(=O)Nc2ccccc2-c2ccccc2)c1,-1,-7,1,-6,-9
CCc1cccc2c(C(=O)COC(=O)c3ccc([N+](=O)[O-])s3)c[nH]c12,100*,7,-1,0,-7
OC(COc1cccc(OCC(O)CN2CCOCC2)c1)CN1CCOCC1 (configuration not stated),-3,-4,2,1,-2
Cc1ccc(O)c(C(=O)CC(=O)c2ccccc2Cl)c1,95*,6,2,0,-2
CCS(=O)(=O)N1CCC(C(=O)NCCN2CCOCC2)CC1,-4,-6,1,6,-26
c1ccc(-c2noc(CC3CCCCC3)n2)nc1,4,-13,6,0,-4
